Screens: PubChem BioAssay, several laboratories
D1 mod: D1 CRE-luciferase signal change, two-sided – cell-based, HEK293 D1, dopamine EC30, D1 allosteric modulator project, primary screen; D(1A) dopamine receptor (Homo sapiens), P21728; dopamine EC30 potentiation; actives deviate in either direction; B-score at 10 µM; 58,000 tested, 5.9% active; AID 641, 2007;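 active = luminescence count or its row- and column-corrected plate score outside the 99.7% band of the plate's sample wells, on either side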
Target sequence (P21728 whole entry, looked up): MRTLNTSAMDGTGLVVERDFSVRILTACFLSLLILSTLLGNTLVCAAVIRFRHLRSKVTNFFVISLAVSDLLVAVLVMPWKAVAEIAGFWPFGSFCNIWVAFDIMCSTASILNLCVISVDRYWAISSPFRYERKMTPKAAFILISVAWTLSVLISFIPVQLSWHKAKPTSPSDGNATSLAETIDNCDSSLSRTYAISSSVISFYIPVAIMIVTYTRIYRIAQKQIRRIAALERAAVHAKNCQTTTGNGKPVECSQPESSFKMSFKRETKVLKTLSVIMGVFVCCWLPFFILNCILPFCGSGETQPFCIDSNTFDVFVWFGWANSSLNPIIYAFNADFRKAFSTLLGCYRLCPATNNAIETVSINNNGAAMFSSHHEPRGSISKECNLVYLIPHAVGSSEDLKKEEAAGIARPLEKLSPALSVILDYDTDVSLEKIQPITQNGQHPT
M1 antag: antagonists of rat M1 muscarinic receptor | B-score at 10 µM | Muscarinic acetylcholine receptor M1 (Rattus norvegicus), P08482 | CHO-M1 cells, Fluo-4 calcium, ACh EC80 antagonist mode; active compounds read low | 64,000 tested, 3.4% active | AID 628, 2007;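 active = calcium fluorescence response, raw or row-and-column corrected B-score, differing from the plate sample mean either way at a set confidence level, mostly lower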
HEK293 NFkB inh: inhibitors of PMA/ionomycin-induced NF-kB reporter, primary screen, antigen receptor NF-kB inhibitor project, cell-based, HEK-293 luciferase reporter, luminescence; HEK-293 NF-kB luciferase reporter; inhibition, % at 3 µM; 62,000 tested, 0.21% active; AID 465, 2006;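 active = inhibition above the mean of all tested compounds plus 3 SD, cut at about 40% in these data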;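 note: 0% = stimulated DMSO wells and 100% = 10 µM reference inhibitor 5653914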
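System: NF-kB luciferase reporter HEK-293 cells | Replication: Single test | Control set: DMSO vs reference inhibitor | Evaluation: % inhibition | Schedule: 1 h pretreatment, 16 h stimulation, 37 °C | Probe or stimulus: PMA with ionomycin | Compound dosing: One dose, 3 µM | Detection: Luciferase luminescence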
M1 ag: M1 muscarinic receptor agonists, primary screen, CHO-M1 cells, Fluo-4 calcium, agonist mode. Muscarinic acetylcholine receptor M1. B-score at 10 µM. Fluo-4 calcium fluorescence; active compounds read high. 64,000 tested, 3% active;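 active = fluorescence rise, raw or as B-score row- and column-corrected plate score, outside the 99.7% band of its plate's samples, either direction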
Jurkat viability: cytotoxicity toward Jurkat T cells, primary screen, cytotoxicity control, cell-based, Jurkat E6.1, 60K MLSMR library; AID 463, 2006; Jurkat E6.1 viability, ATP luminescence, 48 h; 56,000 tested, 1.2% active; inhibition, % at 4 µM;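 active = inhibition above the mean inhibition of all tested compounds plus 3 SD, cut at about 28% in these data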
mHtt clearance: clearance of mutant huntingtin inclusions, primary screen, imaging, HeLa Exon1htt(103Q)mCFP, confocal imaging; aggregate imaging; zero = plate's median compound well; inhibition, % at 1.5 µM; 47,000 tested, 0.42% active; AID 853, 2007;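 active = inhibition of aggregate fluorescence above about 70%, also judged a hit by eye on the cell image, limit read from the data, passing the limit was not always enough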;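 note: cells exposed to compound for three days before fixation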
M1 agonist conf: rat M1 muscarinic receptor agonists, confirmation, CHO-M1 cells, Fluo-4 calcium, duplicate retest; shares compounds with M1 ag; 1,700 tested, 19% active; Fluo-4 calcium fluorescence, agonist mode; actives lie on both sides; AID 1488, 2009; fluorescence change (max-min) at 10 µM;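 active = fluorescence change differs from the solvent-only DMSO control mean at a set confidence level in both duplicate runs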;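 note: an EC20 dose of acetylcholine follows compound addition during the same imaging run; raw fluorescence intensity difference in instrument units with no normalization to controls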
M4 agonist ctr: agonist activity at rat M4 receptor, confirmation, counter-screen for M1 allosteric modulator project, cell-based, agonist mode; AID 1741, 2009; fluorescence change (max-min) at 10 µM; shares compounds with M1 ag; 1,700 tested, 9% active; CHO M4/Gqi5 cells, Fluo-4 calcium fluorescence; actives lie on both sides;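 active = fluorescence change differing from the plate's solvent-only control wells at 99.7% confidence in both duplicates, whether higher or lower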
Active calls of the source: *; i = inactive; x = not tested or not shown. Compounds with a hit are over-represented: about 9.5% of the library has one in this group of screens.

SMILES	D1 mod	M1 antag	HEK293 NFkB inh	M1 ag	Jurkat viability	mHtt clearance	others
CC12CN3CC(C)(CN(C1)C31CCSCC1)C2=O	-0.07	0.312	0.3	0.488	-4.0	-57.3
CCOC(=O)C1C2c3ccccc3O[C@@]1(C)N=C1SCC(=O)N12 (stereo partly specified)	0.48	1.13*	15.7	-0.166	3.2	-7.2
CCCCN=Cc1c(O)n(-c2c(C)cc(C)cc2C)c(=O)[nH]c1=O	0.165	-0.631	2.0	-1.04	-2.2	11.2
CC1CC2(O)c3nonc3CCC2N1O (stereo unspecified)	0.428	-0.204	13.0	-0.538	2.9	x
CCN(CC)CCCC(C)N=C(c1ccccc1)c1c(O)n(C)c(=O)n(C)c1=O (stereo unspecified)	x	0.147	x	-0.0504	x	x
O=C(O)C1CN2CCC1CC2 (stereo unspecified)	x	-0.158	12.3	12.6*	-0.7	x	M1 agonist conf=233*;M4 agonist ctr=-33.9
COc1cccc(OC)c1C1=NCC(=O)Nc2c1oc1ccc(Br)cc21	0.183	-0.222	28.2	-0.117	99.1*	x
O=C(Cn1cnc2sc3c(c2c1=O)CCCC3)NCCC(=O)N1CCC2(CC1)OCCO2	0.574	-0.00273	18.5	-0.0077	1.8	x
CCOC(=O)c1c(NC(=O)C(c2ccccc2)c2ccccc2)sc2c1C1CCN2CC1	x	x	x	x	x	74.9*
CSC(=Nc1ccccc1)c1c(O)n(C)c(=O)n(C)c1=O	-0.522	-0.101	14.2	0.113	33.7*	x
Cc1cc(N2C(=O)C3CCCN3C2c2sccc2C)no1 (stereo unspecified)	-0.289	0.262	3.7	0.0928	0.9	i
O=C1CCCC2C3CCCN4CCCC(CN12)C34 (stereo unspecified)	0.621	-0.228	23.1	-2.49*	2.3	x	M1 agonist conf=-10.8;M4 agonist ctr=-44.7
CCN(CC)CC(=O)Nc1ccc(Cl)cc1C(=O)c1ccccc1	x	x	x	x	x	28.1
COc1ccc(CC2C(=O)N(C)C(=O)N(C)C2=O)c(OC)c1	0.515	-3.59*	13.3	6.47*	0.6	x	M1 agonist conf=-3.88;M4 agonist ctr=-23.8
COc1ccc(C(CC(=O)N2CCC3(CC2)OCCO3)NS(=O)(=O)c2ccc(F)cc2)cc1 (stereo unspecified)	0.457	-0.12	6.9	-0.303	2.2	-173.8
CCN(CC)Cc1c[nH]c2ccccc12	-8.36*	-0.447	11.0	-1.48	-3.5	-24.8
CCCCc1ccc2[nH]cc(CCN)c2c1	-0.0137	0.0607	0.7	0.213	6.7	74.8*
Cc1ccccc1-n1c(O)c(C=Nc2ccc3c(c2)OCO3)c(=O)[nH]c1=O	-0.076	0.0195	19.6	7.54*	5.3	x
COc1ccccc1N1CCN(Cc2cccc(OC)c2O)CC1	-4.24*	-1.07	2.4	-0.511	7.6	9.9
O=C(C1CCCN(c2nnc(-n3cccc3)s2)C1)N1CCC2(CC1)OCCO2 (stereo unspecified)	0.164	-0.0552	18.5	-0.00711	-8.8	12.5
CCN1CCC(O)(c2ccccc2)C(C(=O)c2ccccc2)C1 (stereo unspecified)	x	x	x	x	x	86.6*
CCOC(=O)C1CCN(/C=C2/C(=O)NC(=O)N(c3ccc(OCC)cc3)C2=O)CC1	0.393	-0.125	8.7	-3.31*	-2.3	21.6	M1 agonist conf=-7.03;M4 agonist ctr=-22.6
O=C(CN1CCN(Cc2ccc(Cl)cc2)C1=O)N1CCC2(CC1)OCCO2	-0.22	-0.0242	16.8	-0.0765	x	x
N=c1c2c(n(Cc3ccc(Cl)cc3Cl)c3c1CCC3)CCCC2	-2.54	-1.48	-1.5	-0.357	37.0*	x
CCSc1cc(C2C(C#N)=C(N)Oc3n[nH]c(C)c32)c(C)o1 (stereo unspecified)	0.66	0.537	3.8	1.33	0.1	9.3
SMILES	D1 mod	M1 antag	HEK293 NFkB inh	M1 ag	Jurkat viability	mHtt clearance	others
CN1CCC(O)(c2ccccc2)C(C(=O)c2ccccc2)C1 (stereo unspecified)	-3.76	x	6.1	x	1.7	x
O=C(C1CCN(c2nc3ccc(Br)cc3s2)CC1)N1CCC2(CC1)OCCO2	x	-5.47*	23.2	7.8*	26.5	19.0
CC(C)NS(=O)(=O)c1ccc(OCC(=O)N2CCN(Cc3ccccc3)CC2)cc1	0.438	0.274	13.0	-1.19	11.6	x
CCCNS(=O)(=O)c1ccc(OCC(=O)N2CCN(Cc3ccc4c(c3)OCO4)CC2)cc1	x	-0.36	25.3	-1.22	31.2*	x
O=C(c1cccs1)N1C2CCC1CC(O)(c1cccnc1)C2 (stereo unspecified)	-0.798	-0.502	23.8	-0.362	7.8	x
O=C1C2CCCN2C(c2cccs2)N1c1ccccn1 (stereo unspecified)	-1.44	1.28	4.8	-0.608	2.3	-3.2
CC(C)CC1C(C#N)=C(N)Oc2c1c(=O)oc1ccccc21 (stereo unspecified)	0.0412	0.288	5.3	0.0886	-11.8	x
N#CC1=C(N)Oc2c(c(=O)oc3ccccc23)C1c1ccc(OC(=O)N2CCOCC2)cc1 (stereo unspecified)	0.54	-0.15	16.2	0.291	-1.2	x
O=C(CCCN1CCC2(CC1)C(=O)NCN2c1ccccc1)c1ccc(F)cc1	-6.51*	x	x	x	x	x
COCC(C)OC(=O)c1c(N)n(Cc2ccco2)c2nc3ccccc3nc12 (stereo unspecified)	12.2*	-0.168	x	2.05	x	-48.8
O=C(c1cc2c(s1)-c1ccccc1OC2)N1CCC2(CC1)OCCO2	-1.56	-1.57	-36.7	-0.246	38.0*	-40.5
O=C(c1ccc2c(=O)n(Cc3ccc4c(c3)OCO4)c(=S)[nH]c2c1)N1CCC2(CC1)OCCO2	-0.621	-1.83	8.9	0.373	x	x
O=C1CN=C(c2cccs2)c2c(sc3c2CCCC3)N1	-1.16	-0.452	4.1	0.06	85.5*	7.7
CC(C)=CCC12CN3CCN(CC(C3)C1=O)C2	x	-0.184	8.4	0.642	-6.0	x
CCn1nc(-c2cccs2)nc2c(=O)n(C)c(=O)nc1-2	x	0.167	96.6*	0.323	35.7*	x
CN1CC=C(c2c[nH]c3ccccc23)CC1	-3.68*	0.011	16.3	0.745	0.2	x
O=P(O)(O)COc1ccccc1O	0.138	-0.809	24.1	1.6	-2.6	-25.4
CCN(CC)CCN=C(C)c1c(O)n(-c2ccccc2OC)c(=O)[nH]c1=O	x	0.2	x	-0.119	x	x
N=c1sc2c(n1Cc1ccccc1)CCCC2	-0.159	-1.25	12.6	1.11	-3.6	x
